Where “and” joins values, the source holds several entries; their conditions need not be identical. Equal entries are not always repeated. Ends that are not written are not given here.
What was measured:
[1] = Calcein leakage from large unilamellar vesicles; details: 20 min; for calcein leakage (membrane disruption) from LUVs: LUVs of 100% anionic lipid POPS; for calcein leakage from LUVs as lipid composition became less negatively charged: greater proportion of zwitterionic lipid POPC
In short: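 LUVs were made from POPC/POPS films (1 mg total lipid) hydrated in 10 mM Tris, 150 mM NaCl, 1 mM EDTA, pH 7.4, with 70 mM calcein. Suspensions were freeze-thawed five times, extruded 15 times through 100 nm filters, and cleared of free dye on Sephadex G-50. Vesicles were diluted to 10 μM final lipid, given peptide at set peptide:lipid molar ratios and held ~20 min at room temperature. Ex 490/em 520 was read against 1% Triton X-100 and water controls. Samples were run at least in duplicate per preparation; values are the mean of three experiments ± SD.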

[2] = MTT cytotoxicity assay, primary HMECs; format: cell-based, human; details: % Cytotoxicity, 24 h, mean ± SEM
In short: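 Primary HMECs (MEGM-maintained, ≤6 passages) were seeded at 2 × 10⁵ cells/ml 24 h before treatment. They were exposed for 24 h at 2.5% final FBS, 37°C, 10% CO₂. MTT ([…] final) was added for the last 2 h, with 1% Triton X-100 as the 100%-death control. Formazan was dissolved in DMSO and OD 490 read. Cytotoxicity = (E−N)/(P−N)×100 against vehicle and Triton controls; values are the mean of 3 independent experiments ± SEM.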

[3] = MTT cytotoxicity assay, MDA-MB-231 cells; format: cell-based, human; details: % Cytotoxicity, MTT, 24 h, mean ± SEM
[4] = tested on: MDA-MB-231 breast cancer cells; experiment: MTT cytotoxicity assay, MDA-MB-231 cells; format: cell-based, human; details: read-out: IC50 in MDA-MB-231 breast cancer cells; C-terminal amide form
Jurkat cells = experiment: DNA laddering; format: cell-based, human; details: 0.1-25 μM, 4 h
In short: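 Jurkat cells (RPMI 1640, 5% CO₂, 37°C) were exposed to test compound for 4 h, alongside medium, vehicle and 50 μM etoposide (4 h or 24 h) controls. DNA was extracted with a kit and run on a 0.8% agarose gel to look for laddering.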

[5] = MTT cytotoxicity assay, normal PBMCs; format: cell-based, human; details: % Cytotoxicity, PBMCs, MTT, 24 h, mean ± SEM
PBMCs = experiment: MTT cytotoxicity assay, normal PBMCs; format: cell-based, human; details: read-out: IC50 to PBMC; normal cells (PBMC)
[6] = tested on: Paclitaxel-resistant MCF7-TX400 cells; experiment: Trypan blue exclusion, MCF7 and MCF7-TX400; format: cell-based, human; details: 24 h
In short: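 MCF7 and paclitaxel-resistant MCF7-TX400 cells were maintained in DMEM/10% FBS at 10% CO₂ for ≤30 passages. They were cultured with or without test compound for 24 h, and viability was scored by trypan blue exclusion counts. Values are the mean of 3 independent experiments ± SEM.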

[7] = tested on: cancer cells and normal cells; experiment: Specificity factor: IC50 in cancer cells versus normal cells; format: cell-based; details: depending on the cancer cell line and the normal cell compared
[8] = tested on: MDA-MB-231 breast cancer cells; experiment: Propidium iodide uptake, MDA-MB-231; format: cell-based, human
In short: (§1)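 Jurkat or MDA-MB-231 cells (5 × 10⁵) were exposed to test compound or vehicle. PI (10 μg/ml final) was added 5 min before flow cytometry, and mean channel fluorescence was recorded. For Jurkat, exposure lasted 5 or 10 min, with n=3.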

[9] = tested on: leukemia cells (Jurkat, THP-1); format: cell-based, human; details: read-out: IC50 toward leukemia cells
Jurkat T-ALL cells [10] = experiment: Combination with chemotherapeutic agents, MTT assay 72 h; format: cell-based, human
In short: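 Jurkat cells in RPMI 1640 (2.5% FBS final), seeded at 5 × 10⁵ cells/ml just before treatment. Increasing concentrations of a chemotherapeutic agent, with or without test peptide fixed at 4.5 μM, for 72 h at 37°C, 5% CO₂. MTT added at […] final for the last 2 h; DMSO-solubilised formazan read at 490 nm. Percent cytotoxicity scaled between vehicle and 1% Triton X-100; mean of 3 independent experiments ± SEM.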

Jurkat T-ALL cells [11] = experiment: LDH-release time course, Jurkat cells; format: cell-based, human
In short: (§2)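 Jurkat cells or PBMCs (density-gradient isolated from healthy donors' venous blood) were cultured at 37°C, 5% CO₂, with test compound over a time course. Supernatants taken at each time point were assayed for LDH activity with a commercial kit. Percent cytotoxicity = (E−N)/(P−N)×100, with vehicle as negative and Triton X-100 as positive control. Values are the mean of 3 independent experiments ± SEM.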

HOPC myeloma cells = format: cell-based, mouse; details: read-out: IC50 toward myeloma cells
primary PBMCs = experiment: LDH-release time course, PBMCs; format: cell-based, human
In short: as §2

[12] = MTT cytotoxicity assay, Jurkat cells; format: cell-based, human; details: % Cytotoxicity, Jurkat, MTT, 24 h, mean ± SEM
Jurkat T leukemia cells = experiment: MTT cytotoxicity assay, Jurkat cells; format: cell-based, human; details: for effect of pan-caspase inhibitor BOC-D-FMK on induced cell death: BOC-D-FMK 40 μM
Jurkat T-ALL cells [13] = experiment: Propidium iodide uptake, Jurkat; format: cell-based, human; details: 25 μM, 5 or 10 min
In short: as §1

Hemolysis assay = format: cell-based, human; details: % Hemolysis, human erythrocytes, 4 h, mean ± SEM
human erythrocytes = experiment: Hemolysis assay; format: cell-based; details: screen of 24 short cationic peptides
[14] = tested on: 4T1 mouse mammary carcinoma; experiment: 4T1 mammary carcinoma model in BALB/c mice; format: in vivo; details: IP, gemcitabine 60 mg/kg Q7D, Mastoparan 6 mg/kg Q2D, from day 5
[15] = tested on: breast cancer cells (MDA-MB-231, SKBR3, MDA-MB-468, T47D, 4T1); format: cell-based, human; mouse; details: read-out: IC50 toward breast cancer cells
[16] = Mastoparan 4.5 μM (IC10) with vinblastine, Jurkat, MTT 72 h

In the case of `CC[C@H](C)[C@H](N)C(=O)N[C@@H](CC(N)=O)C(=O)N[C@@H](CC(C)C)C(=O)N[C@@H](CCCCN)C(=O)N[C@@H](C)C(=O)N[C@@H](CC(C)C)C(=O)N[C@@H](C)C(=O)N[C@@H](C)C(=O)N[C@@H](CC(C)C)C(=O)N[C@@H](C)C(=O)N[C@@H](CCCCN)C(=O)N[C@@H](CCCCN)C(=O)N[C@H](C(=O)N[C@@H](CC(C)C)C(N)=O)[C@@H](C)CC` [Mastoparan, INLKALAALAKKIL-NH2], the “calcein leakage (membrane disruption) from LUVs” value [1] is reported as “caused membrane disruption”, the “calcein leakage from LUVs as lipid composition became less negatively charged” value [1] is reported as “largely unchanged” and the cytotoxicity ([2]; 10 μM Mastoparan) is reported as 16 ± 1%. The cytotoxicity ([2]; 25 μM Mastoparan) was 37 ± 7%, the cytotoxicity ([2]; 50 μM Mastoparan) was 67 ± 14% and the cytotoxicity ([3]; MDA-MB-231, 10 μM Mastoparan) was 20 ± 1%. The cytotoxicity ([3]; MDA-MB-231, 25 μM Mastoparan) was 62 ± 2%, the cytotoxicity ([3]; MDA-MB-231, 50 μM Mastoparan) was 96 ± 1% and the IC50 [4] was 22 µM. The DNA laddering (Jurkat cells) was “did not cause DNA laddering”, the cytotoxicity ([5]; 10 μM Mastoparan) was 13 ± 5% and the cytotoxicity ([5]; 25 μM Mastoparan) was 29 ± 7%. The cytotoxicity ([5]; 50 μM Mastoparan) was 49 ± 3%, the IC50 (PBMCs) was 48 µM and the “toxicity to MCF7-TX400 cells compared with parental MCF7 cells” value [6] was “as toxic”. For the same compound, the “specificity factor (selectivity index): fold-difference in the IC50 between cancer cells and normal cells” value [7] was 2–6 fold, the “PI uptake (membrane integrity)” value [8] was “rapid PI uptake” and the IC50 [9] was 8 to 9.2 µM. The IC10 concentration (Jurkat T-ALL cells [10]; Jurkat T-ALL cells) was 4.5 µM, the “fold reduction of the EC50 of etoposide” value (Jurkat T-ALL cells [10]; Mastoparan 4.5 μM (IC10) with etoposide, Jurkat, MTT 72 h) was “approximately 2 fold” and the “increase of vinblastine-mediated cytotoxicity” value (Jurkat T-ALL cells [10]; [16]) was 10% and ~ 10%. The ΔIC50 of vinblastine (Jurkat T-ALL cells [10]; [16]) was ~ 1.2 fold, the “time at which cytotoxicity peaked” value (Jurkat T-ALL cells [11]) was 8 h and the IC50 (HOPC myeloma cells) was ~11 µM. For the same compound, the “time at which cytotoxicity peaked” value (primary PBMCs) was 8 h, the cytotoxicity ([12]; 10 μM Mastoparan) was 64 ± 7% and the cytotoxicity ([12]; 25 μM Mastoparan) was 95 ± 4%. For the same compound, the cytotoxicity ([12]; 50 μM Mastoparan) was 97 ± 1%, the “effect of pan-caspase inhibitor BOC-D-FMK on induced cell death” value (Jurkat T leukemia cells; Jurkat, MTT 24 h) was “not reversed” and the “cytotoxic potency of amidated form compared with free carboxyl form” value (Jurkat T leukemia cells; Jurkat, MTT 24 h) was “significantly more potent”. The “fold more potent than Mastoparan-COOH” value (Jurkat T leukemia cells; Mastoparan-NH2 versus Mastoparan-COOH) was 8–11 fold, the IC50 (Jurkat T leukemia cells; read-out: IC50 in Jurkat T-ALL cells, C-terminal amide form) was 9.1 µM and the “PI uptake (membrane integrity)” value (Jurkat T-ALL cells [13]) was “rapid PI uptake”. It also gave a hemolysis (Hemolysis assay; 10 μM Mastoparan) of 1 ± 1%, a hemolysis (Hemolysis assay; 25 μM Mastoparan) of 2 ± 1% and a hemolysis (Hemolysis assay; 50 μM Mastoparan) of 7 ± 1%. The “hemolytic activity in preliminary screen” value (human erythrocytes) was “devoid of hemolytic activity”, the “tumour growth (tumour volume and mass) in comparison to saline-treated mice” value [14] was “not statistically significant” and the IC50 [15] was 20 to 24 µM.
For `COc1cc([C@@H]2c3cc4c(cc3[C@@H](O[C@@H]3O[C@@H]5CO[C@@H](C)O[C@H]5[C@H](O)[C@H]3O)[C@H]3COC(=O)[C@H]23)OCO4)cc(OC)c1O` [etoposide, reference compound], the “effect of pan-caspase inhibitor BOC-D-FMK on induced cell death” value (Jurkat T leukemia cells; Jurkat, MTT 24 h) was “significantly reduced”.
In the case of `Nc1ccn([C@@H]2O[C@H](CO)[C@@H](O)C2(F)F)c(=O)n1` [gemcitabine, reference compound], the “tumour growth (tumour volume and mass) in comparison to saline-treated mice” value [14] is reported as “not statistically significant”.
With “INLKALAALAKKIL-COOH (INLKALAALAKKIL-OH) [Mastoparan-COOH, reference compound]” the “calcein leakage (membrane disruption) from LUVs” value [1] was “caused membrane disruption” and the “calcein leakage from LUVs as lipid composition became less negatively charged” value [1] was “significantly reduced”.
